Results pooled from the literature.
Compare with care: the assays were run in different laboratories.
Target: Cyclin-dependent kinase 14 (CDK14, Homo sapiens, UniProt O94921)

Compound	assay	setting	remaining binding [%]
c1cnn2ncc(-c3ccnc(N4CCC45COC5)n3)c2c1	binding	1 µM	88
O=C(Nc1cnc(Oc2ccc(F)cc2)nc1)N1CCc2ncccc2[C@@H]1c1ccc(F)cc1	cell-free assay, competition with immobilised ligand	1 µM	100
COc1cnc(Nc2cccc(S(N)(=O)=O)c2)nc1N1CCN(c2ccccc2)CC1	binding, competition with immobilised ligand	1 µM	94
O=C(c1ccc(Nc2ncc(Cl)c(-c3cc4ccccc4s3)n2)cc1)N1CCC(N2CCCC2)CC1	binding, competition with immobilised ligand	1 µM	78
COc1cnc(Nc2cccc(S(N)(=O)=O)c2)nc1N1CCN(c2ccccc2)C(=O)C1	binding, competition with immobilised ligand	1 µM	100
F[C@@H]1CCN(c2nccc(-c3cnn4ncccc34)n2)C1	binding	1 µM	100
FC(F)(F)Oc1cccc(-c2cnc3ccc(-c4ccncc4)nn23)c1	cell-free assay, competition with immobilised ligand	5 µM	68
Cc1nc(C2CCN(C(=O)c3ccc(OC(F)(F)F)cc3N)CC2)c2ncc(N3CCN(C)CC3)cc2n1	cell-free assay, competition with immobilised ligand	1 µM	100
COc1ncc2cc3ccccc3nc2c1C#N	cell-free assay, competition with immobilised ligand	5 µM	99
N[C@H]1CCN(c2nccc(-c3cnn4ncccc34)n2)C1	binding	1 µM	100
Cc1cnc(Nc2ccc(C(=O)N3CCC(N4CCCC4)CC3)cc2)nc1-c1cc2ccccc2s1	binding, competition with immobilised ligand	1 µM	100
O=C(N1CCS(=O)(=O)CC1)N1C[C@H](c2ccc(OC(F)(F)F)cc2)C[C@H](c2nc(C3CC3)no2)C1	cell-free assay, competition with immobilised ligand	1 µM	100
C[C@@H]1CCN(c2nccc(-c3cnn4ncccc34)n2)C1	binding	1 µM	100
O=C(Nc1c[nH]nc1C(=O)NC1CCNCC1)c1cc(F)cc(F)c1	binding, competition with immobilised ligand	1 µM	99
CN(CCCC(F)(F)F)c1nccc(-c2cnn3ncccc23)n1	binding	1 µM	93
CS(=O)(=O)c1cc(C2(NC(=O)c3cncc4c3cnn4-c3ccc(F)cc3)CC2)ccn1	cell-free assay, competition with immobilised ligand	1 µM	100
CN(c1nccc(-c2cnn3ncccc23)n1)C1CC1	binding	1 µM	100
CCOC(=O)c1cc2cc(-c3cc(C(=O)NCc4ccc(C(=O)O)cc4)nn3C)ccc2[nH]1	cell-free assay, competition with immobilised ligand	0.1 µM	100
